Results: ChEMBL document CHEMBL4265927, “Systematic variation of the benzoylhydrazine moiety of the GluN2A selective NMDA receptor antagonist TCN-201” (Eur J Med Chem, 2018)
pIC50: −log10 of the molar value. The source made the active and inactive calls. The calls are words filed in the database; no cut-off is given here.

Assays:
Format in all cases: cell-based
[1] = Negative allosteric modulation of GluN1a/GluN2A receptor (unknown origin) expressed in Xenopus laevis oocytes assessed as inhibition of (S)-glutamate/glycine-induced channel current at 500 nM at -70 mV holding potential by two electrode voltage clamp based electrophysiology assay relative to control TCN-201; details: Homo sapiens
How it was run: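 The screen ran on GluN1a/GluN2A oocytes (0.8 ng of each rat cRNA) by room-temperature TEVC in Mg2+-free Ba2+-Ringer, pH 7.4, with (S)-glutamate/glycine activation. Compounds were at 500 nM. Inhibition was normalized to that of the reference antagonist at 500 nM, tested in the same series of experiments. n is the number of independent oocytes.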

[2] = (§1) Negative allosteric modulation of GluN1a/GluN2A receptor (unknown origin) expressed in Xenopus laevis oocytes assessed as inhibition of (S)-glutamate/glycine-induced channel current at -70 mV holding potential in presence of 10 uM glycine by two electrode voltage clamp based electrophysiology assay; details: Homo sapiens
How it was run: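 Rat wild-type GluN1a and GluN2A cRNA (0.8 ng each) injected into defolliculated oocytes. TEVC at room temperature in Mg2+-free Ba2+-Ringer (10 mM HEPES, 90 mM NaCl, 1 mM KCl, 1.5 mM BaCl2, pH 7.4). Compound was diluted from DMSO stock into (S)-glutamate/glycine agonist solution over a 1 nM–10 range. There were 5 oocytes per concentration. The logistic fit had minimal and maximal inhibition fixed at 0% and 100%.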

Homo sapiens [3] = organism: Homo sapiens; assay: as §1, with “current at 200 nM at -70 mV” for “current at -70 mV”, “presence of 1 to 3 uM glycine” for “presence of 10 uM glycine”
How it was run: (§2)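 Oocytes co-injected with 0.8 ng each of rat GluN1a and GluN2A cRNA were recorded by TEVC at room temperature in Mg2+-free Ba2+-Ringer, pH 7.4. Compound was fixed at 200 nM. Currents were evoked by (S)-glutamate with glycine at 1, 3, 10 and 30. There were 3 oocytes per glycine level. Mean inhibition was fitted linearly (y = a + b*x) to give intercept and slope.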

[4] = as §1, with “current at 200 nM at -70 mV” for “current at -70 mV”, “presence of 1 to 10 uM” for “presence of 10 uM”; details: Homo sapiens; how it was run: as §2
Homo sapiens [5] = organism: Homo sapiens; assay: as §1, with “current at 200 nM at -70 mV” for “current at -70 mV”, “presence of 30 uM glycine” for “presence of 10 uM glycine”; how it was run: as §2
[6] = Negative allosteric modulation of GluN1a/GluN2B receptor (unknown origin) expressed in Xenopus laevis oocytes assessed as inhibition of (S)-glutamate/glycine-induced channel current at 10 uM at -70 mV holding potential by two electrode voltage clamp based electrophysiology assay; details: Homo sapiens
How it was run: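 For selectivity, oocytes received 0.8 ng GluN1a plus 0.8 ng GluN2B rat cRNA. TEVC was at room temperature in Mg2+-free Ba2+-Ringer, pH 7.4, with (S)-glutamate/glycine stimulation. Compounds were at 10 µM, giving 0.1% DMSO in the test solution. There were 4–5 oocytes per compound.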

[7] = as §1, with “current at 200 nM at -70 mV” for “current at -70 mV”, “presence of 1 to 30 uM glycine” for “presence of 10 uM glycine”; details: Homo sapiens; how it was run: as §2
[8] = Negative allosteric modulation of GluN1a/GluN2A receptor (unknown origin) expressed in Xenopus laevis oocytes assessed as inhibition of (S)-glutamate/glycine-induced channel current at -70 mV holding potential in presence of 3 uM glycine by two electrode voltage clamp based electrophysiology assay; details: Homo sapiens

O=C(NNC(=O)N1CCOCC1)c1ccc(CNS(=O)(=O)c2ccc(F)c(Cl)c2)cc1
Ratio [1]: 0.52

O=C(NNC(=O)c1ccc(CNS(=O)(=O)c2ccc(F)c(Cl)c2)cc1)c1ccccc1
pIC50 [2]: 6.29 | inhibition (Homo sapiens [3]): inactive | inhibition [4]: Active | inhibition (Homo sapiens [5]): Active | inhibition [6]: inactive

O=C(NNS(=O)(=O)c1ccccc1)c1ccc(CNS(=O)(=O)c2ccc(F)c(Cl)c2)cc1
Ratio [1]: 0.58

O=C(NNC(=O)c1ccc(CNS(=O)(=O)c2cccc(Br)c2)cc1)c1ccccc1
pIC50 [2]: 6.69

O=S(=O)(NCc1ccc(-c2nnc(-c3ccccc3)o2)cc1)c1ccc(F)c(Cl)c1
Ratio [1]: 0.31

O=C(NNC(=O)c1ccncn1)c1ccc(CNS(=O)(=O)c2ccc(F)c(Cl)c2)cc1
Ratio [1]: 0.92

O=C(NNCc1ccccc1)c1ccc(CNS(=O)(=O)c2ccc(F)c(Cl)c2)cc1
Ratio [1]: 0.73

O=C(NNC(=O)c1ccc2ccccc2c1)c1ccc(CNS(=O)(=O)c2ccc(F)c(Cl)c2)cc1
Ratio [1]: 0.44

CC(C(O)c1ccc(O)cc1)N1CCC(Cc2ccccc2)CC1 (configuration not stated)
inhibition [6]: inactive

O=C(NNC(=O)c1c[nH]c2ccccc12)c1ccc(CNS(=O)(=O)c2ccc(F)c(Cl)c2)cc1
Ratio [1]: 1.33 | pIC50 [2]: 6.67 | inhibition [7]: Active | inhibition [4]: Active | inhibition [6]: inactive

O=C(NNC(=O)c1ccco1)c1ccc(CNS(=O)(=O)c2ccc(F)c(Cl)c2)cc1
Ratio [1]: 1.1

O=C(NNC(=O)c1ccc[nH]1)c1ccc(CNS(=O)(=O)c2ccc(F)c(Cl)c2)cc1
Ratio [1]: 1.2

O=C(O)CCC(=O)NNC(=O)c1ccc(CNS(=O)(=O)c2ccc(F)c(Cl)c2)cc1
Ratio [1]: 0.3

O=C(NNC(=O)c1cc2ccccc2[nH]1)c1ccc(CNS(=O)(=O)c2ccc(F)c(Cl)c2)cc1
Ratio [1]: 1.28

O=C(NNC(=O)c1cccs1)c1ccc(CNS(=O)(=O)c2ccc(F)c(Cl)c2)cc1
Ratio [1]: 1.35 | pIC50 [2]: 6.70 | inhibition [7]: Active | inhibition [4]: Active | inhibition [6]: inactive

O=C(Cc1ccccc1)NNC(=O)c1ccc(CNS(=O)(=O)c2ccc(F)c(Cl)c2)cc1
Ratio [1]: 0.64

O=C(NNC(=O)c1cccs1)c1ccc(CNS(=O)(=O)c2cccc(Br)c2)cc1
pIC50 [2]: 6.65 | inhibition [7]: Active | inhibition [4]: Active | inhibition [6]: inactive

O=C(NNC(=O)c1cc2ccccc2s1)c1ccc(CNS(=O)(=O)c2ccc(F)c(Cl)c2)cc1
Ratio [1]: 0.58

Cc1ncc(CNC(=O)c2cnc(CNS(=O)(=O)c3ccc(F)c(F)c3)c(C)n2)s1
pIC50 [8]: 6.70 | inhibition [7]: Active | inhibition [4]: Active | inhibition (Homo sapiens [5]): Active
